The nature of data set [1]: Metabolic stability in aqueous ammonium carbonate solution assessed as trypsin/chymotrypsin (unknown origin)-mediated drug degradation by measuring half life at 0.05 ug/ml incubated in shaking conditions in presence of trypsin/chymotrpsin and measured for 48 hrs by RP-HPLC analysis. Type of data set: ADME. The settings on record: human.
The nature of data set [2]: Antagonist activity at ComD1 receptor in Streptococcus pneumoniae D39 harboring pcomX/lacZ reporter gene assessed as inhibiton of CSP1-stimulated maximum signal preincubated for 30 mins followed by 50 nM CSP1 addition by ONPG based beta-galactosidase assay. In a few lines:
(§1)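 Comx-lacZ β-gal reporter inhibition in D39 (ComD1, CSP1 50 nM) or TIGR4 (ComD2, CSP2 250 nM). Peptides tested over a range of concentrations against the stimulating CSP. Miller units normalized to CSP alone. IC50 given with 95% confidence interval.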
(In general: In a reporter assay the amount or activity of a reporter protein is the signal.)

Data set [3] is described as follows: Metabolic stability in human plasma at 0.33 mM measured for 3 hrs by RP-HPLC analysis. Type of data set: ADME, cell-free. The note with it: 330 µM.
For data set [4], the system named is Streptococcus pneumoniae D39. The experiment in a line: Agonist activity at ComD1 receptor in Streptococcus pneumoniae D39 harboring pcomX/lacZ reporter gene at 10 uM incubated for 30 mins by ONPG based beta-galactosidase assay relative to native CSP1. In a few lines: (§2)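 Single-dose screen of synthetic peptide at 10 μM in wild-type reporter strains (D39 for ComD1, TIGR4 for ComD2) producing their own CSP and carrying lacZ under the comX promoter. β-gal activity in Miller units normalized to native CSP (CSP1 or CSP2, 100%); DMSO 0%. Triplicates over three separate trials.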

For data set [5], the system named is Streptococcus pneumoniae TIGR4. Kind of data set: Agonist activity at ComD2 receptor in Streptococcus pneumoniae TIGR4 harboring pcomX/lacZ reporter gene at 10 uM incubated for 30 mins by ONPG based beta-galactosidase assay relative to native CSP2. In a few lines:
as §2

The nature of data set [6]: Agonist activity at ComD2 receptor in Streptococcus pneumoniae TIGR4 harboring pcomX/lacZ reporter gene incubated for 30 mins by ONPG based beta-galactosidase assay. In a few lines:
(§3)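 Dose-response in wild-type lacZ reporter strains (comX promoter; D39 for ComD1, TIGR4 for ComD2) producing native CSP. Peptides tested over a range of concentrations. β-gal read-out (Miller units) normalized to native CSP. EC50 reported with 95% confidence interval.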

A short description of data set [7]: Agonist activity at ComD1 receptor in Streptococcus pneumoniae D39 harboring pcomX/lacZ reporter gene incubated for 30 mins by ONPG based beta-galactosidase assay. In a few lines: as §3
A short description of data set [8]: Metabolic stability in human plasma assessed as half-life at 0.33 mM measured for 3 hrs by RP-HPLC analysis. Type of data set: ADME, cell-free.
The nature of data set [9]: Antagonist activity at ComD2 receptor in Streptococcus pneumoniae TIGR4 harboring pcomX/lacZ reporter gene assessed as inhibition of CSP2-stimulated maximum signal preincubated for 30 mins followed by 250 nM native CSP2 addition by ONPG based beta-galactosidase assay. In a few lines: as §1

We go through 13 molecules from ChEMBL document CHEMBL4364271, “Unveiling the Importance of Amide Protons in CSP:ComD Interactions in Streptococcus pneumoniae” (ACS Med Chem Lett, 2019).

Activity calls are given as the source filed them. The rule behind the calls is not given here. Non-standard residues stand in square brackets, D forms with d. Residues, ends and D or L forms follow the SMILES beside them. NMeR = CN[C@@H](CCCNC(=N)N)C(=O)O; NMeF = CN[C@@H](Cc1ccccc1)C(=O)O; NMeQ = CN[C@@H](CCC(N)=O)C(=O)O; NMeD = CN[C@@H](CC(=O)O)C(=O)O; NMeL = CN[C@@H](CC(C)C)C(=O)O; NMeS = CN[C@@H](CO)C(=O)O Where only a bound is given, the exact number is not on record here.

With `CC[C@H](C)[C@H](NC(=O)[C@H](Cc1ccccc1)NC(=O)[C@H](CC(=O)O)NC(=O)[C@H](CCCNC(=N)N)NC(=O)[C@H](Cc1ccccc1)NC(=O)[C@H](Cc1ccccc1)NC(=O)[C@H](CCCCN)NC(=O)[C@H](CO)NC(=O)[C@H](CC(C)C)NC(=O)[C@H](CCCNC(=N)N)NC(=O)[C@H](CCSC)NC(=O)[C@H](C)N)C(=O)N[C@@H](CC(C)C)C(=O)N(C)[C@@H](CCC(N)=O)C(=O)N[C@@H](CCCNC(=N)N)C(=O)N[C@@H](CCCCN)C(=O)N[C@@H](CCCCN)C(=O)O`, the half-life (commonly the time in which the quantity being followed falls by half) at 0.05 ug/ml in data set [1] is 6 h. In data set [2], the IC50 (commonly the concentration at which inhibition is half-maximal) amounted to 0.37 µM. The Stability entry in data set [3] is “Stable”.

Regarding `CC[C@H](C)[C@H](NC(=O)[C@H](Cc1ccccc1)NC(=O)[C@H](CC(=O)O)NC(=O)[C@H](CCCNC(=N)N)NC(=O)[C@H](Cc1ccccc1)NC(=O)[C@H](Cc1ccccc1)NC(=O)[C@H](CCCCN)NC(=O)[C@H](CO)NC(=O)[C@H](CC(C)C)NC(=O)[C@H](CCCNC(=N)N)NC(=O)[C@H](CCSC)NC(=O)[C@@H](N)CCC(=O)O)C(=O)N[C@@H](CC(C)C)C(=O)N[C@@H](CCC(N)=O)C(=O)N(C)[C@@H](CCCNC(=N)N)C(=O)O` (H-EMRLSKFFRDFILQ[NMeR]-OH), the Activity in [4] and in data set [5] was > 75% each time. The figures for the EC50 in data set [6] and in [7] were > 1 µM and 0.13 µM, respectively.

As for `CC[C@H](C)[C@H](NC(=O)[C@H](Cc1ccccc1)NC(=O)[C@H](CC(=O)O)NC(=O)[C@H](CCCNC(=N)N)NC(=O)[C@H](Cc1ccccc1)NC(=O)[C@H](Cc1ccccc1)NC(=O)[C@H](CCCCN)NC(=O)[C@H](CO)N(C)C(=O)[C@H](CC(C)C)NC(=O)[C@H](CCCNC(=N)N)NC(=O)[C@H](CCSC)NC(=O)[C@@H](N)CCC(=O)O)C(=O)N[C@@H](CC(C)C)C(=O)N[C@@H](CCC(N)=O)C(=O)N[C@@H](CCCNC(=N)N)C(=O)O` (H-EMRL[NMeS]KFFRDFILQR-OH), the Activity in data set [4] and in data set [5] was > 75% each time. Besides, the EC50 (commonly the concentration giving half of the maximal effect) is > 1 µM in data set [6] and 0.28 µM in data set [7].

Turning to H-EMRLSKFFRDFILQR-OH, the EC50 in data set [6] is > 1 µM; in [7] it was 0.0081 µM. In addition, the half-life at 0.05 ug/ml in data set [1] was 4 h.

Turning to `CC[C@H](C)[C@H](NC(=O)[C@H](Cc1ccccc1)NC(=O)[C@H](CC(=O)O)NC(=O)[C@H](CCCNC(=N)N)NC(=O)[C@H](Cc1ccccc1)NC(=O)[C@H](Cc1ccccc1)NC(=O)[C@H](CCCCN)N(C)C(=O)[C@H](CO)NC(=O)[C@H](CC(C)C)NC(=O)[C@H](CCCNC(=N)N)NC(=O)[C@H](CCSC)NC(=O)[C@H](C)N)C(=O)N[C@@H](CC(C)C)C(=O)N[C@@H](CCC(N)=O)C(=O)N[C@@H](CCCNC(=N)N)C(=O)N[C@@H](CCCCN)C(=O)N[C@@H](CCCCN)C(=O)O`, in [1], the half-life at 0.05 ug/ml was 2 h. Further, the 50% inhibitory concentration (IC50) in data set [2] worked out at 0.048 µM. Moreover, the Stability result in data set [3] was “Unstable”.

As to `CC[C@H](C)[C@H](NC(=O)[C@H](Cc1ccccc1)NC(=O)[C@H](CC(=O)O)NC(=O)[C@H](CCCNC(=N)N)NC(=O)[C@H](Cc1ccccc1)NC(=O)[C@H](Cc1ccccc1)NC(=O)[C@H](CCCCN)NC(=O)[C@H](CO)NC(=O)[C@H](CC(C)C)NC(=O)[C@H](CCCNC(=N)N)NC(=O)[C@H](CCSC)NC(=O)[C@@H](N)CCC(=O)O)C(=O)N[C@@H](CC(C)C)C(=O)N(C)[C@@H](CCC(N)=O)C(=O)N[C@@H](CCCNC(=N)N)C(=O)O` (H-EMRLSKFFRDFIL[NMeQ]R-OH), the half-life at 330 µM in [8] was 2 h. In addition, the Activity in data set [4] is > 75%. Further, the result in data set [5] was inactive. Moreover, the half-maximal effective concentration (EC50) in data set [7] was 0.068 µM. For the same molecule, in data set [1], the half-life at 0.05 ug/ml was 6 h.

For `CC[C@H](C)[C@H](NC(=O)[C@H](CCCNC(=N)N)NC(=O)[C@H](CCSC)NC(=O)[C@H](C)N)C(=O)N[C@@H](CO)C(=O)N[C@@H](CCCNC(=N)N)C(=O)N[C@H](C(=O)N[C@H](C(=O)N[C@@H](CC(C)C)C(=O)N[C@H](CC(=O)O)C(=O)N[C@@H](Cc1ccccc1)C(=O)N[C@@H](CC(C)C)C(=O)N(C)[C@@H](Cc1ccccc1)C(=O)N[C@@H](CC(C)C)C(=O)N[C@@H](CCCNC(=N)N)C(=O)N[C@@H](CCCCN)C(=O)N[C@@H](CCCCN)C(=O)O)[C@@H](C)CC)[C@@H](C)CC`, the IC50 in [9] was 0.064 µM; in data set [2], > 1 µM. Moreover, in data set [1], the half-life at 0.05 ug/ml is 4 h. In addition, the Stability result in data set [3] is listed as “Unstable”.

As for `CC[C@H](C)[C@H](NC(=O)[C@H](Cc1ccccc1)NC(=O)[C@H](CC(=O)O)NC(=O)[C@H](CCCNC(=N)N)NC(=O)[C@H](Cc1ccccc1)N(C)C(=O)[C@H](Cc1ccccc1)NC(=O)[C@H](CCCCN)NC(=O)[C@H](CO)NC(=O)[C@H](CC(C)C)NC(=O)[C@H](CCCNC(=N)N)NC(=O)[C@H](CCSC)NC(=O)[C@@H](N)CCC(=O)O)C(=O)N[C@@H](CC(C)C)C(=O)N[C@@H](CCC(N)=O)C(=O)N[C@@H](CCCNC(=N)N)C(=O)O` (H-EMRLSKF[NMeF]RDFILQR-OH), in data set [4], the Activity is > 75%. Further, in [5], the result was inactive. The 50% effective concentration (EC50) in [7] is > 1 µM.

`CC[C@H](C)[C@H](NC(=O)[C@H](Cc1ccccc1)NC(=O)[C@H](CC(=O)O)NC(=O)[C@H](CCCNC(=N)N)NC(=O)[C@H](Cc1ccccc1)NC(=O)[C@H](Cc1ccccc1)N(C)C(=O)[C@H](CCCCN)NC(=O)[C@H](CO)NC(=O)[C@H](CC(C)C)NC(=O)[C@H](CCCNC(=N)N)NC(=O)[C@H](CCSC)NC(=O)[C@@H](N)CCC(=O)O)C(=O)N[C@@H](CC(C)C)C(=O)N[C@@H](CCC(N)=O)C(=O)N[C@@H](CCCNC(=N)N)C(=O)O` (H-EMRLSK[NMeF]FRDFILQR-OH): the half-life at 330 µM in data set [8] is < 0.5 h. Moreover, in [4], the Activity was > 75%. Moreover, the outcome in data set [5] was inactive. Also, the concentration for a half-maximal effect (EC50) in data set [7] stood at 0.28 µM. The half-life at 0.05 ug/ml in data set [1] was > 48 h.

`CC[C@H](C)[C@H](NC(=O)[C@H](Cc1ccccc1)NC(=O)[C@H](CC(=O)O)NC(=O)[C@H](CCCNC(=N)N)NC(=O)[C@H](Cc1ccccc1)NC(=O)[C@H](Cc1ccccc1)NC(=O)[C@H](CCCCN)N(C)C(=O)[C@H](CO)NC(=O)[C@H](CC(C)C)NC(=O)[C@H](CCCNC(=N)N)NC(=O)[C@H](CCSC)NC(=O)[C@H](C)N)C(=O)N[C@@H](CC(C)C)C(=O)N(C)[C@@H](CCC(N)=O)C(=O)N[C@@H](CCCNC(=N)N)C(=O)N[C@@H](CCCCN)C(=O)N[C@@H](CCCCN)C(=O)O`: the half-life at 0.05 ug/ml in data set [1] is 6 h. In addition, in data set [2], the IC50 turned out to be 0.36 µM. Further, the Stability result in data set [3] is reported as “Unstable”.

As to `CC[C@H](C)[C@H](NC(=O)[C@H](Cc1ccccc1)NC(=O)[C@H](CC(=O)O)NC(=O)[C@H](CCCNC(=N)N)NC(=O)[C@H](Cc1ccccc1)NC(=O)[C@H](Cc1ccccc1)NC(=O)[C@H](CCCCN)NC(=O)[C@H](CO)NC(=O)[C@H](CC(C)C)N(C)C(=O)[C@H](CCCNC(=N)N)NC(=O)[C@H](CCSC)NC(=O)[C@@H](N)CCC(=O)O)C(=O)N[C@@H](CC(C)C)C(=O)N[C@@H](CCC(N)=O)C(=O)N[C@@H](CCCNC(=N)N)C(=O)O` (H-EMR[NMeL]SKFFRDFILQR-OH), the Activity in data set [4] is > 75%. In data set [5], the outcome was inactive. Further, in [7], a half-maximal response (EC50) required 0.28 µM.

For the molecule `CC[C@H](C)[C@H](NC(=O)[C@H](Cc1ccccc1)NC(=O)[C@H](CC(=O)O)N(C)C(=O)[C@H](CCCNC(=N)N)NC(=O)[C@H](Cc1ccccc1)NC(=O)[C@H](Cc1ccccc1)NC(=O)[C@H](CCCCN)NC(=O)[C@H](CO)NC(=O)[C@H](CC(C)C)NC(=O)[C@H](CCCNC(=N)N)NC(=O)[C@H](CCSC)NC(=O)[C@@H](N)CCC(=O)O)C(=O)N[C@@H](CC(C)C)C(=O)N[C@@H](CCC(N)=O)C(=O)N[C@@H](CCCNC(=N)N)C(=O)O` (H-EMRLSKFFR[NMeD]FILQR-OH), the result in data set [4] was inactive. Further, in data set [5], the Activity is > 75%. In addition, the EC50 in [6] and in data set [7] was > 1 µM in each case.

Regarding `CC[C@H](C)[C@H](NC(=O)[C@H](Cc1ccccc1)NC(=O)[C@H](CC(=O)O)NC(=O)[C@H](CCCNC(=N)N)NC(=O)[C@H](Cc1ccccc1)NC(=O)[C@H](Cc1ccccc1)NC(=O)[C@H](CCCCN)NC(=O)[C@H](CO)NC(=O)[C@H](CC(C)C)NC(=O)[C@H](CCCNC(=N)N)NC(=O)[C@H](CCSC)NC(=O)[C@@H](N)CCC(=O)O)C(=O)N(C)[C@@H](CC(C)C)C(=O)N[C@@H](CCC(N)=O)C(=O)N[C@@H](CCCNC(=N)N)C(=O)O` (H-EMRLSKFFRDFI[NMeL]QR-OH), the outcome in [4] and in [5] was inactive. Moreover, the 50% effective concentration (EC50) in data set [7] was > 1 µM.
